A selection: hits, their analogues and other compounds. The true share with any hit is near 2.3%.
TRPC4 potent = TRPC4 (mouse) allosteric potentiation | Q9QUQ5 | 0.42% of 310,000 active | B-score at 10 µM | AID 2227 | HEK293 TRPC4beta/mu-opioid, DAMGO EC20, Fluo-4 Ca2+ flux; stronger effect = higher value;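 active = B-score of calcium response area above 5 SD of library B-scores, with initial fluorescence ratio within 5 SD of library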;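 note: B-score of integrated fluorescence ratio over time as area under calcium response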
TRPC6 activator = activators of mouse TRPC6 channel. Q61143. HEK293-TRPC6 membrane potential dye fluorescence; stronger effect = higher value. B-score at 10 µM. 0.13% of 310,000 active;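 active = B-score of the integrated fluorescence ratio above library mean plus 3 SD, and starting fluorescence ratio within library mean plus 5 SD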;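 note: higher score means more depolarization so channel activation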
Target sequence (Q61143 whole entry, looked up): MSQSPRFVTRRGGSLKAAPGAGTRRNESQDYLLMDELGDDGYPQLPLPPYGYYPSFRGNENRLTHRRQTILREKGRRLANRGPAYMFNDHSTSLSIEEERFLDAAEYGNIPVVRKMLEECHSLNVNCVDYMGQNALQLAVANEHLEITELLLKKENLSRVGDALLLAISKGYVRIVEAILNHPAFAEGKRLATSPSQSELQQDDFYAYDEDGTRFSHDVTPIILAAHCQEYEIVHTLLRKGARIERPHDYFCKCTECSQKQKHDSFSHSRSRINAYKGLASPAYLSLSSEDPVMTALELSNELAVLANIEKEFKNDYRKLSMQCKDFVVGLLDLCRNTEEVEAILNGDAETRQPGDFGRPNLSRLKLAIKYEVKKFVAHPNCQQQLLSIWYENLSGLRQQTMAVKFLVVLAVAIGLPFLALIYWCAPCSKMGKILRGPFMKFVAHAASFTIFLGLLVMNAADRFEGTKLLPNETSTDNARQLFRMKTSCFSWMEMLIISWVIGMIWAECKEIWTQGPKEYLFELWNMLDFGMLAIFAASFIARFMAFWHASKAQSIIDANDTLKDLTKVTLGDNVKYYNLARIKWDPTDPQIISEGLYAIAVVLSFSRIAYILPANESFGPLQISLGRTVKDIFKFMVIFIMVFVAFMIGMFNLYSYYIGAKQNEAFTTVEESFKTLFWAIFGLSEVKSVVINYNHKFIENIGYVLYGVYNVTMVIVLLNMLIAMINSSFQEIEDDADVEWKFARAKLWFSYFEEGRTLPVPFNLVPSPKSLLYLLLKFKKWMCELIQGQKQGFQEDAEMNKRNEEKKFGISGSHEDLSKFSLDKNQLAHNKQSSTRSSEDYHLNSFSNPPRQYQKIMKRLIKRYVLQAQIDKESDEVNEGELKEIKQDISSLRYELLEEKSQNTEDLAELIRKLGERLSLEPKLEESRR
TRPC6 inh = blocks the mouse TRPC6 cation channel; AID 2553; B-score at 10 µM; 1.1% of 310,000 active; HEK293-TRPC6, membrane potential dye, ACh-evoked depolarization; stronger effect = lower value; Q61143;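 active = B-score under library mean minus 3 SD, initial fluorescence not abnormally high, positive integrated signal ratio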;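 note: B-score derived from integrated fluorescence ratio over the kinetic read; more negative B-score means stronger inhibition of depolarization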
TRPC4 agonist = opens the mouse TRPC4 cation channel. HEK293 TRPC4beta/mu-opioid, Fluo4 calcium fluorescence; stronger effect = higher value. B-score at 10 µM. 0.49% of 310,000 active. AID 2237;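 active = B-score above 5 SD of library B-scores, and initial fluorescence ratio not above library mean plus 5 SD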;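 note: positive B-score marks a calcium rise read as TRPC4 activation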
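System – HEK293 cells stably co-expressing mouse TRPC4beta and mu-opioid receptor · Signal – Fluo4 calcium-sensitive dye fluorescence, kinetic, 1 Hz baseline · Benchmarks – buffer (low) and maximal DAMGO (high) · Read-out – B score of integrated fluorescence ratio per well · Incubation – dye loading 45 min room temperature, 110 s kinetic read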
TRPC4 block = TRPC4 (mouse) channel inhibition; Q9QUQ5; 0.39% of 300,000 active; B-score at 10 µM; HEK293 TRPC4beta/mu-opioid, DAMGO-evoked Fluo4 calcium flux; stronger effect = lower value;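 active = B-score over 3 SD under the library average, no early fluorescence shift, positive overall ratio signal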
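Assay system: HEK293 cells with stable TRPC4beta plus mu-opioid receptor expression; Probe or stimulus: DAMGO in two steps, submaximal then maximal; Dosing: single-point compound dosing; Measured by: Fluo4 calcium-dye fluorescence, kinetic read; Read-out basis: B score from integrated Fluo4 fluorescence ratio.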
TRPC4 sel inh 2 = second check of whether TRPC6 inhibitors also affect mouse TRPC4; inhibition, % at 10 µM; HEK293 TRPC4/MOR, membrane potential dye fluorescence; channel activated by saturating DAMGO dose; AID 2776; 42% of 920 active; shares compounds with TRPC6 inh;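 active = compounds whose fluorescence signal differed from control wells by over 3 SD, either direction, in both duplicate plates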
TRPC4 spec = selectivity of TRPC6 inhibitors: effect on mouse TRPC4; shares compounds with TRPC6 inh; HEK293 TRPC4/mu-opioid, membrane potential fluorescence; AID 2777; activity change, negative = inhibition, % at 10 µM; 61% of 920 active;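 active = rise or fall in signal beyond 3 SD of buffer-only wells in both replicate plates, either sign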;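 note: integrated kinetic ratio of fluorescence range over baseline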
HEK293 MPD ctr 2-1 = second check of TRPC6 inhibitor effects in parental HEK293 cells. shares compounds with TRPC6 inh. parental HEK293 membrane potential dye fluorescence; maximal acetylcholine challenge after compound addition. signal change vs control, % at 10 µM. 31% of 920 active;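 active = membrane potential signal moving either way by over 3 SD of the maximum-effect control, in both duplicate plates, meaning non-specific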
HEK293 MPD ctr-1 = counter-screen for TRPC6 inhibitors: effect in parental HEK293 cells; shares compounds with TRPC6 inh; parental HEK293 membrane potential dye fluorescence; membrane potential signal change, % at 10 µM; 60% of 920 active; AID 2780;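 active = membrane potential signal shifting up or down by more than 3 SD of buffer-only wells, on both duplicate plates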
HEK293 MPD ctr-2 = parental HEK293 nonspecific activity of TRPC6 modulators. shares compounds with TRPC6 inh. 51% of 2,400 active. AID 488924. membrane potential dye fluorescence. membrane potential signal change, % at 10 µM;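 active = membrane potential signal moves up or down beyond 5 SD from buffer-only wells, on both duplicate plates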
HEK293 MPD ctr 2-2 = second counter-screen for TRPC6 modulators: effect in parental HEK293 cells; shares compounds with TRPC6 inh; membrane potential dye fluorescence; after compound, maximal acetylcholine stimulation; inhibition, % at 10 µM; 14% of 2,400 active;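 active = membrane potential signal drops by more than 5 SD from the mean control signal, in both duplicate plates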;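 note: plate controls were acetylcholine ECmax control wells for no effect and buffer only wells for full effect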
TRPC4 ctr mod = tests whether TRPC6 modulators also affect mouse TRPC4; 69% of 2,400 active; HEK293 TRPC4/mu-opioid, membrane potential fluorescence; percent change from control (negative = decrease, positive = increase), % at 10 µM; AID 488927; shares compounds with TRPC6 inh;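 active = membrane potential signal moved up or down beyond 5 SD of buffer control wells, in both duplicate plates, actives on both sides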;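 note: plate controls were assay buffer wells for no effect and DAMGO maximal-effect wells for full effect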
TRPC4 ctr inh 2 = second selectivity test of TRPC6 modulators against mouse TRPC4 | shares compounds with TRPC6 inh | inhibition, % at 10 µM | 55% of 2,400 active | HEK293 TRPC4/mu-opioid, membrane potential dye fluorescence; stimulated with maximal-effect DAMGO;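 active = drop in membrane potential signal beyond 5 SD of the control wells in both duplicate plates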;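 note: TRPC4 counter screen for TRPC6 hits run under conditions tuned for TRPC6 not TRPC4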
TRPC6 inh conf = confirmation of mouse TRPC6 inhibitors | shares compounds with TRPC6 inh | HEK293-TRPC6, membrane potential dye, ACh-evoked depolarization | inhibition, % at 10 µM | 43% of 3,300 active;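 active = fluorescence ratio falls more than 5 SD below the full-stimulation control mean, in both duplicate runs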;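 note: integrated fluorescence ratio of peak minus minimum over baseline after agonist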
TRPC6 act confirm = mouse TRPC6 activator confirmation. HEK293-TRPC6 membrane potential dye fluorescence, FDSS. activation, % at 10 µM. 11% of 2,800 active. shares compounds with TRPC6 inh;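 active = ratio signal rise beyond 5 SD above unstimulated control wells' mean, seen in both duplicate runs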;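 note: plate controls were buffer EC0 wells for no effect and acetylcholine ECmax response for full effect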
Numbers without * were called inactive; i = inactive; . = no result given.

SMILES	TRPC4 potent	TRPC6 activator	TRPC6 inh	TRPC4 agonist	TRPC4 block	HEK293 MPD ctr-2	HEK293 MPD ctr 2-2	TRPC4 ctr mod	TRPC4 ctr inh 2	TRPC6 inh conf	TRPC6 act confirm	others
C[N+]1(C)C2CCC1CC(OC(=O)c1ccccc1)C2 (stereo not given)	i	i	i	i	i	.	.	.	.	.	.
CNc1cc(N2CCN(C)CC2)ccc1[N+](=O)[O-]	i	i	i	i	i	.	.	.	.	.	.
CCOC(=O)C1CCN(C=C2C(=O)N(C)C(=S)N(C)C2=O)CC1	i	i	-9.72*	i	i	.	.	.	.	i	i	TRPC4 sel inh 2=i;TRPC4 spec=i;HEK293 MPD ctr 2-1=i;HEK293 MPD ctr-1=i
O=C1NC(=O)N(c2ccc(F)cc2)C(=O)/C1=C/c1ccsc1	i	i	-5.49*	i	i	i	i	i	i	i	.
C[N+]1(C)C2CCC1CC(OC(=O)C(CO)c1ccccc1)C2 (stereo not given)	i	i	-8.46*	i	i	.	.	.	.	101.7%*	i	TRPC4 sel inh 2=i;TRPC4 spec=i;HEK293 MPD ctr 2-1=-31.5%*;HEK293 MPD ctr-1=i
Cc1[nH]c2ccccc2c1CCN	i	i	i	i	i	.	.	.	.	.	.
COc1cc2c(cc1OC)-c1c(OC)c(OC)c(OC)c3ccnc(c13)C2=O	i	i	-7.04*	i	i	-141.5%*	i	-29.0%*	73.5%*	56.5%*	i
Cc1ccc(C(C)C)c(OCC(=O)N2CCN(Cc3nc4cc([N+](=O)[O-])ccc4n3C)CC2)c1	i	i	i	i	i	.	.	.	.	.	.
CCCCn1c(O)c(C(=O)/C=C/c2c[nH]c3ccccc23)c(=O)[nH]c1=O	i	247*	i	i	i	941.0%*	i	586.0%*	i	i	212.5%*
CC(Cc1ccccc1Sc1ccccc1O)N(C)C (stereo not given)	i	i	-9.38*	i	-7*	.	.	.	.	i	.	TRPC4 sel inh 2=37.0%*;TRPC4 spec=54.9%*;HEK293 MPD ctr 2-1=i;HEK293 MPD ctr-1=12.4%*
C#CCN(C)[C@H](C)Cc1ccccc1	i	i	i	i	i	.	.	.	.	.	.
c1ccc2c(c1)CC1CNCc3cccc(c31)S2 (stereo not given)	i	i	-7.08*	i	i	.	.	.	.	66.2%*	i	TRPC4 sel inh 2=62.0%*;TRPC4 spec=i;HEK293 MPD ctr 2-1=i;HEK293 MPD ctr-1=i
COC(=O)C1=C(c2cccc(OC)c2OC)C[C@@H]2CC[C@H]1N2C(=O)NCCS(C)=O (stereo not given in full)	i	i	i	i	i	.	.	.	.	.	.
CCC(=O)N1N=C(c2c(O)n(CCc3ccccc3)c(=O)[nH]c2=O)CC1c1ccc(OC)c(OC)c1 (stereo not given)	i	i	i	i	i	.	.	.	.	.	.
O=[N+]([O-])c1ccc(N2CCCC2)cc1N/N=C1\CN2CCC1CC2	i	i	-5.2*	i	i	-247.5%*	74.0%*	-41.0%*	85.5%*	88.5%*	i
CCN1CCC2(CCNC2)C1 (stereo not given)	i	i	i	i	i	.	.	.	.	.	.
CN1CC(C(=O)c2ccc(Cl)cc2)C(c2ccc(N(C)C)cc2)C1 (stereo not given)	i	i	-6.46*	i	i	i	i	i	50.0%*	50.5%*	i
Cc1nc2ccc(P(=O)(O)O)cc2s1	i	i	i	i	i	.	.	.	.	.	.
CN1[C@@H]2CC[C@H]1CC(OC(=O)C(CO)c1ccccc1)C2 (stereo not given in full)	i	i	-6.94*	i	i	.	.	.	.	101.0%*	i	TRPC4 sel inh 2=i;TRPC4 spec=i;HEK293 MPD ctr 2-1=-17.5%*;HEK293 MPD ctr-1=i
C=C(C)CSc1nnc([C@@H](N)Cc2ccccc2)o1	i	i	i	i	i	.	.	.	.	.	.
CCC1(OC(=O)c2ccccc2)CC(C)N(C)CC1C (stereo not given)	i	i	i	i	i	.	.	.	.	.	.
CCc1ccc(-n2c(O)c(C(C)=O)c(=O)[nH]c2=O)cc1 (tested in a mixture with another compound)	i	i	i	i	i	.	.	.	.	.	.
Cc1[nH]c2ccccc2c1CCCNC1CCCCC1	i	i	-5.66*	i	i	i	i	i	44.0%*	i	i
Cc1cccc(N2CCc3c2nc2ccccc2c3N)c1	i	i	-13.7*	i	-7*	-192.0%*	74.5%*	-49.0%*	97.5%*	81.0%*	i
C#CC[N+]1(C)[C@@H]2CC(OC(=O)C(CO)c3ccccc3)C[C@H]1C(O)C2 (stereo not given in full)	i	i	-9.94*	i	i	.	.	.	.	87.4%*	i	TRPC4 sel inh 2=i;TRPC4 spec=i;HEK293 MPD ctr 2-1=1.5%*;HEK293 MPD ctr-1=i
CN1CCC(N(C)c2nc(-c3ccc([N+](=O)[O-])cc3)nc3ccccc23)CC1	i	i	-11.1*	i	i	-296.5%*	69.0%*	-55.5%*	57.0%*	67.5%*	i
C=CCN(c1ccc(C(=O)N(CC)CC)cc1)S(C)(=O)=O	i	i	-5.57*	i	i	i	i	i	i	i	i

From PubChem BioAssay
